Sampled rows, rich in hits. Any-hit rate of the full collection: about 1.6%.
Yeast life ext: yeast lifespan extension. S. cerevisiae growth with nicotinamide, OD615; deaD strain in restrictive glucose medium. AID 775. inhibition of the nicotinamide effect, % at 10 µM. actives 0.68% (n = 130,000);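 active = inhibition above a set limit, placed 3 SD over the median of all compounds, cut at about 26% in these data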;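 note: 0% = nicotinamide-treated wells and 100% = cells grown without nicotinamide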
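Assay system: engineered S. cerevisiae DeaD replicative-lifespan strain, galactose-grown log-phase cells; Buffer or medium: CSMM-D glucose medium, restrictive; Probe or stimulus: nicotinamide 1.5 mM; Compound: single dose 10 µM compound, 0.25% DMSO; Schedule: 4 h preincubation then 48 h treatment at 30 °C; Technique: OD615 measurement.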
Yeast growth inh: reduces growth of yeast BB579 in restrictive medium | S. cerevisiae BB579 growth, OD615, 48 h | inhibition, % at 10 µM | actives 0.51% (n = 140,000) | AID 804;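 active = inhibition above a set limit, 3 SD over the mean compound inhibition, cut at about 44% in these data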
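System: Saccharomyces cerevisiae DeaD strain BB579, replicative lifespan model yeast. Buffer or medium: restrictive glucose-based CSMM-D medium. Doses: one dose, 10 µM compound with 0.25% DMSO. Timing: 4 h preincubation and 48 h exposure at 30 °C. Detection: turbidity as optical density at 615 nm. Benchmarks: amphotericin B 10 µg/mL, positive.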
p47phox inh: inhibitors of human p47phox binding. AID 1274. actives 0.53% (n = 220,000). P14598. p47phox/p22phox peptide binding, fluorescence polarization, 2 h. inhibition, % at 24.7 µM;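 active = inhibition above about 30%, limit read from the data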;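 note: 0% = p47phox with labelled peptide and 100% = labelled peptide alone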
Target sequence (P14598 whole entry, looked up): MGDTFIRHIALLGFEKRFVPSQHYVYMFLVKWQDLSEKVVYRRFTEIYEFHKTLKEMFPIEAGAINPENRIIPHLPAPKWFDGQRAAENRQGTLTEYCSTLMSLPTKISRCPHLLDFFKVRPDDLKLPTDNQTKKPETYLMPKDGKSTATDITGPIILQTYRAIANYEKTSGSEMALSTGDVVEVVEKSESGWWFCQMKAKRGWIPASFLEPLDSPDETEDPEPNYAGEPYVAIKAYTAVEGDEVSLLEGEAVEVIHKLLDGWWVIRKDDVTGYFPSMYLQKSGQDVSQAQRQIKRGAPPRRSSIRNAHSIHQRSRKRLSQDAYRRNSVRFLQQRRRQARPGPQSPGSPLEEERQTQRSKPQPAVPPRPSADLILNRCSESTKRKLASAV
TbHK1 inh: blocks Trypanosoma brucei hexokinase 1 activity. actives 0.11% (n = 220,000). inhibition, % at 10 µM. recombinant TbHK1, G6PDH-coupled NADH A340;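 active = inhibition of 50% or more in the single-dose primary screen; inactive = inhibition below 50%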
RBBP9 inhibitor: human RBBP9 hydrolase inhibition; recombinant RBBP9, FP-Rh probe fluorescence polarization; inhibition, % at 7.94 µM; actives 0.2% (n = 220,000);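 active = inhibition above the campaign mean of all tested compounds plus 3 SD, cut at about 14% in these data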;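 note: plate controls were DMSO wells with RBBP9 for no effect and wells lacking RBBP9 protein for full effect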
Target sequence (O75884 whole entry, looked up): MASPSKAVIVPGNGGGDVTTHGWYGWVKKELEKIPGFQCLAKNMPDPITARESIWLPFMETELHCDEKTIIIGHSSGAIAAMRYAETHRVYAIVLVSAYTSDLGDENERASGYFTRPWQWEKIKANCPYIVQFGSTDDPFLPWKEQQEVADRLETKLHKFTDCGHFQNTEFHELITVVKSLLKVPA
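Material: RBBP9 protein. Amount: RBBP9 at 2.5 µM in dispensed solution, before mixing. Schedule: 30 min then 45 min, 25 °C. Medium: Tris buffer pH 8.0, NaCl, Pluronic. Measured by: fluorescence polarization. Measure: percent inhibition from mP, scaled between DMSO and no-protein wells. Replication: one well per compound.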
sdo1 growth: compounds rescuing growth of sdo1-depleted yeast, bone marrow failure model; S. cerevisiae sdo1-depleted JHY4D growth rescue, OD600 30 h; active compounds read high; pdr5 snq2 efflux-pump mutant strain; z-score at 10 µM; actives 0.21% (n = 140,000); AID 817;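 active = z-score above 3 at both the 24 hr and the 30 hr optical density reads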;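 note: z-score against mean and SD of all compound wells on the same plate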
SDO1 rescue DR: confirmation of growth rescue in SDO1-depleted yeast, bone marrow failure; S. cerevisiae JHY4D (SDO1-depleted) growth rescue, OD600, 30 h; active compounds read high; efflux-deficient strain, SNQ2 and PDR5 mutated; OD recovery (test concentration not listed); shares compounds with sdo1 growth; actives 44% (n = 440);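 active = yeast growth recovered at 30 hours, either rising with dose fitted slope above 0.001 or with average optical density gain above 0.07, some results past the limit were not filed as active; inactive = growth falling with dose or no effect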;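 note: gain in OD600 from 0 h to 30 h averaged across all seven doses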
* = called active by the depositor; nt = no result given.

SMILES	Yeast life ext	Yeast growth inh	p47phox inh	TbHK1 inh	RBBP9 inhibitor	sdo1 growth	SDO1 rescue DR
Cc1cc(C)nc(SCC(=O)NC2=NN=C(c3ccc(Br)cc3)CS2)n1	-17.4	-12.4	-15.9	-8.2	-38.2	1.1	0.0826*
Cc1cc(C)c(NC(=S)N2CCC(N(C)CC3CCCO3)CC2)c(C)c1 (stereo not drawn)	-4.0	-6.4	-5.5	-6.1	2.4	3.65*	0.0961*
O=C(Nc1ccc(Br)c2ccccc12)c1ccc2ccccc2c1O	nt	nt	-6.6	-21.5	7.4	nt	nt
c1ccc(Oc2cccc(NC3=NCCC3)c2)cc1	-5.0	-12.4	1.1	-2.6	0.6	14.6*	0.0373
CS(=O)(=O)N1CCN(c2ccc(NC(=O)c3cccnc3Cl)cc2)CC1	4.8	-41.6	12.2	-3.7	4.1	-0.18	nt
O=C(CCOc1ccc(F)cc1)Nc1nccs1	nt	nt	1.4	2.6	-2.6	nt	nt
CCOCCCNC(=O)CS(=O)(=O)Cc1nc(-c2cccc(OC)c2)oc1C	-6.7	-49.6	16.7	0.3	-1.6	11.6*	0.073*
C=CCn1c(SCC(=O)c2[nH]c(C)c(C(C)=O)c2C)nnc1-c1ccncc1	-9.0	-65.9	-8.2	-12.8	8.5	0.64	nt
CCN(CC)C(=O)C(=O)Nc1ccc(OC)c(Cl)c1	nt	nt	4.1	1.0	3.6	nt	nt
Cc1ccc(C(C(=O)NC2CCCC2)N(Cc2ccc3c(c2)OCO3)C(=O)c2snc(C(N)=O)c2N)cc1 (stereo not drawn)	nt	nt	-11.2	-17.3	-8.4	nt	nt
CCOC(=O)c1c(NC(=S)Nc2ccc(C)cc2)sc2c1CCC2	3.8	-9.9	-15.3	30.3	-6.9	2.72	0.0876*
Cc1c(C(=O)NC2CCCc3ccccc32)oc2ccc(S(=O)(=O)N3CCCCC3)cc12 (stereo not drawn)	-0.9	-11.3	-4.4	6.6	-4.0	9.35*	0.0924*
CCOc1ccc(C(=O)NC(=S)Nc2ccccc2OC)cc1[N+](=O)[O-]	3.8	-22.3	-4.1	-3.1	-9.9	1.5	0.0771*
CC(C)NC(=O)COC(=O)c1cc(F)c(F)cc1Cl	-5.1	-8.6	-1.2	1.3	-2.9	5.57*	0.0845*
CCOc1ccc(CCN2C(=O)C3C4C=CC(C4)C3C2=O)cc1OCC (stereo not drawn)	-7.5	23.6	-11.7	0.0	-2.2	0.85	0.0694
O=S(=O)(c1ccc(Cl)c(NC(=S)Nc2cccc(O)c2)c1)N1CCOCC1	26.6*	-4.2	-16.0	-3.0	-7.2	15.1*	0.0404
COc1ccc(S(=O)(=O)NC(C(=O)NCCc2ccccn2)C(C)C)cc1 (stereo not drawn)	nt	nt	1.6	1.3	-9.0	nt	nt
CCCCCCCC(=O)NC(Nc1ccc(S(N)(=O)=O)cc1)C(Cl)(Cl)Cl (stereo not drawn)	-15.9	-2.2	-7.8	11.3	-4.5	3.12*	0.104*
Cc1nc2ncnn2c(C)c1CCC(=O)N1CCOCC1	-9.3	-14.8	0.6	4.9	-5.5	5.12*	0.0979*
CCOC(=O)c1cccc(NC(=O)Nc2ccc3c(c2)C(=O)OC3)c1	nt	nt	-18.6	-15.8	-6.9	nt	nt
CCC(CC)C(=O)Nc1cc(C(=O)OC)ccc1C(=O)OC	4.0	-27.7	5.5	-2.2	-1.1	10.1*	0.025
Cc1n[nH]c(C)c1S(=O)(=O)N1CCCC(C(=O)Nc2ccc3c(c2)OCCO3)C1 (stereo not drawn)	-3.0	-14.2	-11.6	2.4	-12.3	2.13	0.0939*
CCOC(=O)C1CCCN(C(=O)Cc2ccc(C)cc2)C1 (stereo not drawn)	-4.4	-91.2	-9.4	-9.6	6.0	2.19	0.121
O=C(CC12CC3CC(CC(C3)C1)C2)NCC(=O)N1CCCC1	-15.0	-38.0	-6.6	1.5	-4.5	3.97*	0.0541
COc1cccc(-n2c(CCn3nc(C)c([N+](=O)[O-])c3C)n[nH]c2=S)c1	2.3	-34.6	-9.0	-0.8	-7.0	3.22*	0.038
SMILES	Yeast life ext	Yeast growth inh	p47phox inh	TbHK1 inh	RBBP9 inhibitor	sdo1 growth	SDO1 rescue DR
O=C(C1CCCCC1)N1CCN(C(=O)C2CCCCC2)CC1	-15.7	7.3	1.2	1.1	2.2	10.8*	0.0412
CN(C)c1ccc(/C=N\NC(=O)CC#N)cc1	nt	nt	-10.2	-40.0	3.2	nt	nt
O=[N+]([O-])c1ccc(-c2ccc(/C=N/Nc3nc(N4CCCC4)nc(N4CCCC4)n3)o2)cc1	nt	nt	-4.2	-21.3	6.5	nt	nt
Cc1ccc(S(=O)(=O)NN2C(=O)/C(=C/c3cccs3)SC2=S)cc1	nt	nt	-14.9	-3.1	-10.9	nt	nt
CCCN1C(=O)S/C(=C\c2ccc(N3CCOCC3)o2)C1=O	nt	nt	-230.0	-8.3	-3.7	nt	nt
Cc1cc(C(C)(C)C)ccc1OCCCCN1CCCC1	3.2	-4.5	-9.0	12.4	-3.3	-0.79	nt
FC(F)Sc1nc2ccccc2[nH]1	nt	nt	-5.3	-10.0	7.6	nt	nt
CN1CC=C2C(C#N)=C(N)C(C#N)(C#N)[C@H](c3ccoc3)[C@H]2C1	-8.0	-40.6	-4.5	-12.7	-7.4	3.42*	0.0498
CC(C(=O)NC1CCCC1)N(C(=O)c1snc(C(N)=O)c1N)c1ccc2c(c1)OCCO2 (stereo not drawn)	-1.0	-62.7	0.8	18.4	-3.2	14.4*	0.0803*
O=S(=O)(Nc1ccc(Cc2ccncc2)cc1)c1cccs1	13.5	-12.7	-7.5	3.3	-6.4	-0.43	nt
OC(COc1ccc(OCC(O)CN2CCCCCC2)cc1)CN1CCCCCC1 (stereo not drawn)	-7.8	15.4	-2.9	-1.5	7.6	0.02	nt
Cc1cc(NC(=O)CSc2nc3c(c(-c4cccnc4)c2C#N)CCC3)no1	-11.4	-44.6	3.0	-0.4	-8.6	0.09	0.069
COC(=O)c1ccsc1NC(=O)c1cccc(OC)c1	nt	nt	-20.6	-5.1	-3.2	nt	nt
CN1CCN(c2nc(-c3ccccc3)c3cc(Cl)ccc3n2)CC1	-13.3	-46.2	-35.9	-18.4	-5.6	-0.53	nt
CCc1ccccc1NC(=O)CC(O)(C(=O)OC)C(F)(F)F (stereo not drawn)	-2.0	-16.5	-6.8	-2.1	-7.3	3.08*	0.0663
O=C1c2ccccc2-c2onc3ccc(NCc4ccco4)c1c23	-8.6	31.9	-235.1	-1.0	9.6	-1.23	nt
C=C(C)COc1ccc(-c2nc(N)ncc2Oc2ccc(OC)cc2)c(O)c1	-4.4	-24.3	4.5	-9.0	-2.8	3.48*	0.0355
COC(=O)c1cccc(NC(=O)c2ccc3c(c2)C(=O)N(CC2CCCO2)C3=O)c1 (stereo not drawn)	-4.8	-4.6	-12.8	-8.1	-2.5	0.98	0.0342
COc1ccc(NCc2ccc([N+](=O)[O-])s2)cc1	21.9	27.0	-5.4	-8.1	0.1	0.1	nt
